Results on three compounds are retold here after ChEMBL document CHEMBL4842319, “Synthesis of alkynylated 1,2,4-oxadiazole/1,2,3-1H-triazole glycoconjugates: Discovering new compounds for use in chemotherapy against lung carcinoma and Mycobacterium tuberculosis” (Eur J Med Chem, 2021).

Values after ≈ are worked out from the molar mass of the structure shown.

The test system of data set [1] is Mycobacterium tuberculosis. The data set can be described thus: Antimycobacterial activity against Mycobacterium tuberculosis H37Ra ATCC 25177 assessed as inhibition of bacterial growth incubated for 9 days by resazurin microtiter assay. As to conditions: H37Ra ATCC 25177, 216 h, time 9 day. In kind it is functional. Summed up: (§1)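 REMA broth microdilution in 7H9-S medium, run in duplicate. Test compounds were serially two-fold diluted on the plate from 64 to 0.5 µg/mL. Inoculum taken from fresh Löwenstein-Jensen culture, adjusted to McFarland no. 1 and diluted 1:20. Plates were sealed and incubated at 37 °C in normal atmosphere for 9 days, then resazurin was added. Rifampicin and ethambutol served as standards. MIC reported in µg/mL.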

A short description of data set [2]: Cytotoxicity against African green monkey Vero cells assessed as reduction in cell viability measured after 5 days by MTT assay. In kind it is cell-based. To be noted: chlorocebus sabaeus, time 5 day. Summed up: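 Vero cells in DMEM with 10% inactivated FBS, plated at 1×10⁴ cells/well 24 h before treatment. Compounds were applied at 800, 400, 200, 100 and 50 µM, with at most 0.8% DMSO, for 5 days at 37 °C. MTT (1 mg/mL) was added for 4 h, formazan solubilised in DMSO and OD570 read. CC50 is the concentration giving a 50% reduction in absorbance.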

The nature of data set [3]: Cytotoxicity against human AGP01 cells assessed as inhibition of cell proliferation at 25 uM incubated for 72 hrs by MTT assay relative to control. Format: functional. Also on record: scale not given: the % may be the effect or the level left. An outline of the steps: (§2)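 Tumor lines from NCI. PC-3, HCT-116 and NCIH-460 were grown in RPMI 1640; SKMEL-103 and AGP-01 in DMEM; all with 10% FBS at 37 °C, 5% CO2. Seeding was 0.3×10⁶ cells/mL for SKMEL-103 and AGP-01, 0.1×10⁶ for PC-3 and NCIH-460, and 0.7×10⁵ for HCT-116. Cells were exposed to compound at 25 µM for 72 h. Cells were centrifuged, 1% MTT added for 3 h, formazan dissolved in DMSO and read at 570 nm.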

In data set [4] the test system is PC-3. Kind of data set: Cytotoxicity against human PC-3 cells assessed as inhibition of cell proliferation at 25 uM incubated for 72 hrs by MTT assay relative to control. On the set-up: scale not given: the % may be the effect or the level left. In kind it is functional. An outline of the steps:
as §2

The test system of data set [5] is Mycobacterium tuberculosis. Kind of data set: Antimycobacterial activity against Mycobacterium tuberculosis H37Rv ATCC 27294 assessed as inhibition of bacterial growth incubated for 9 days by resazurin microtiter assay. Format: functional. To be noted: H37Rv ATCC 27294, 216 h, time 9 day. An outline of the steps: as §1
Data set [6] in a line: Selectivity index, ratio of CC50 for human HepG2 cells to MIC for antimycobacterial activity against Mycobacterium tuberculosis H37Rv ATCC 27294. Format: toxicity. To be noted: read-out: Selectivity Index.
For data set [7], the system named is NCI-H460. The data set can be described thus: Cytotoxicity against human NCI-H460 cells assessed as inhibition of cell proliferation at 25 uM incubated for 72 hrs by MTT assay relative to control. In kind it is functional. Also on record: scale not given: the % may be the effect or the level left. Summed up:
as §2

A short description of data set [8]: Cytotoxicity against mouse RAW264.7 cells assessed as reduction in cell viability incubated for 48 hrs by MTT assay. In kind it is cell-based. Summed up: (§3)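 RAW 264.7 macrophages and HepG2 cells were cultured in DMEM at 37 °C, 5% CO2. For the assay, 10⁵ cells/well were preincubated for 24 h, then exposed to compounds at […] for 48 h, in duplicate. MTT (5 mg/mL in PBS) was added for 2 h and absorbance read at 570 nm. Untreated wells served as the negative control. CC50 obtained by regression analysis.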

Data set [9] can be described thus: Cytotoxicity against human HepG2 cells assessed as reduction in cell viability incubated for 48 hrs by MTT assay. Format: cell-based. An outline of the steps: as §3
For data set [10], the system named is HCT-116. The data set can be described thus: Cytotoxicity against human HCT-116 cells assessed as inhibition of cell proliferation at 25 uM incubated for 72 hrs by MTT assay relative to control. In kind it is functional. Also on record: scale not given: the % may be the effect or the level left. Summed up:
as §2

Data set [11] is described as follows: Selectivity index, ratio of CC50 for mouse RAW264.7 cells to MIC for antimycobacterial activity against Mycobacterium tuberculosis H37Rv ATCC 27294. As to conditions: read-out: Selectivity Index. In kind it is toxicity.
For data set [12], the system named is SK-MEL-103. Kind of data set: Cytotoxicity against human SK-MEL-103 cells assessed as inhibition of cell proliferation at 25 uM incubated for 72 hrs by MTT assay relative to control. In kind it is functional. On the set-up: scale not given: the % may be the effect or the level left. Summed up: as §2
Data set [13] relates to Mycobacterium tuberculosis. Kind of data set: Antimycobacterial activity against Mycobacterium tuberculosis H37Rv ATCC 27294 assessed as inhibition of bacterial growth by agar dilution method. Format: functional.
In data set [14] the test system is Mycobacterium tuberculosis. The data set can be described thus: Antitubercular activity against Mycobacterium tuberculosis H37Rv. In kind it is functional.

With `COc1ccc(-c2noc(N(Cc3cn(C[C@H](CO[C@@H]4C=C[C@H](OC(C)=O)[C@@H](COC(C)=O)O4)OC(C)=O)nn3)C3CCCCC3)n2)cc1`, the minimum inhibitory concentration (MIC) in data set [1] stood at 16 µg/mL (≈ 23.4 µM); in data set [5] it was 32 µg/mL (≈ 46.9 µM). Further, the half-maximal cytotoxic concentration (CC50) at 120 h in [2] stood at 575 µM. For the same compound, the Activity amounted to 59.2% in data set [3]; 21.6% in data set [4]; 24.2% in data set [7]; 24.2% in data set [10]; 29.8% in [12]. Also, the values for the selectivity ratio in [6] and in [11] were 4.41 and 2.7, respectively. In addition, the cytotoxic concentration (CC50) at 48 h in [8] is 86.3 µg/mL (≈ 126 µM); in [9], 141 µg/mL (≈ 207 µM).

Take `CCCCCc1ccc(-c2cn(CC(O)COc3cccc4c3OCC3(CCCCC3)C4=O)nn2)cc1` (centres undefined): the MIC in [13] turned out to be 0.78 µg/mL (≈ 1.55 µM).

On to `CC(C)c1ccc(-c2nc(CN3CCN(c4ccnc5c(-c6cccnc6)cccc45)CC3)no2)cc1`, for which the minimum inhibitory concentration (MIC) in data set [14] is 0.25 µg/mL (≈ 0.51 µM).
